ChEMBL document CHEMBL4028876, “Discovery of a Novel Piperidine-Based Inhibitor of Cholesteryl Ester Transfer Protein (CETP) That Retains Activity in Hypertriglyceridemic Plasma” (J Med Chem, 2017)
Calls of active or inactive are those of the source. No cut-off for these calls is given here.

Legend:
[1] = molecular target: T1, Cholesteryl ester transfer protein (Homo sapiens) (UniProt P11597); test: Inhibition of CETP activity in human serum at upto 1200 mg/dl serum triglyceride concentration by LC-MS/MS method; conditions: in the assay text read “fluorescence method” for “LC-MS/MS method”
T1 sequence (whole entry): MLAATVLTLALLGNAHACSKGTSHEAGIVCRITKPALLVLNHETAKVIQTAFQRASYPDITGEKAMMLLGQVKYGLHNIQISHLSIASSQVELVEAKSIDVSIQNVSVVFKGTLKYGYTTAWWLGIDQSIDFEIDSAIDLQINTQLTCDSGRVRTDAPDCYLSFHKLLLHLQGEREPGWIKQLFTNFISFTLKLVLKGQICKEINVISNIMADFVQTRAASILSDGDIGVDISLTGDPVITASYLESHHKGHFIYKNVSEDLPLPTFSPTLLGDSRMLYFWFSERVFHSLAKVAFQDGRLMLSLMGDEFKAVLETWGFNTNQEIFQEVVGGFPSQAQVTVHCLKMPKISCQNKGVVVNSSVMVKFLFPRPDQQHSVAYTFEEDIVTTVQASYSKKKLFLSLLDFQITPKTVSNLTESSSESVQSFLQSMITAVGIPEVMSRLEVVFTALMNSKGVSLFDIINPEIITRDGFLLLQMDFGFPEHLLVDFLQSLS
Outline: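 Three human serum pools of differing triglyceride level. IC50 values are the mean of two replicates per pool.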

Serum [2] = test: Drug uptake in triglyceride rich lipoprotein fraction of human serum from human donors with triglyceride levels ( 300-500 and >750 mg/dL) by LC-MS/MS method; assay type: ADME, cell-free
Outline: (§1)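 Pooled unfasted human serum (mean TG 122, 347 or 958 mg/dL) spiked with inhibitor to 500 ng/mL, 37 °C, 1 h. NaBr density-gradient ultracentrifugation, 18.5 h at 15 °C. Acetonitrile precipitation, glyburide internal standard, LC-MS/MS in duplicate. Result given as % of total across pools.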

Serum [3] = test: Drug uptake in HDL fraction of human serum from human donors with normal triglyceride levels (<150 mg/dL) by LC-MS/MS method; assay type: ADME, cell-free; outline: as §1
Syrian golden hamster [4] = test: Increase in HDL cholesterol level in Syrian hamster plasma at 0.3 and 10 mg/kg, po dosed once daily for 2 weeks and measured 24 hrs post last dose by HPLC size exclusion chromatography method relative to control; assay type: functional, organism-based; conditions: Mesocricetus auratus
Outline: (§2)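 Chow-fed hamsters gavaged once daily in the morning for 2 weeks (0.3, 1, 3, 10 mg/kg; vehicle 10 mL/kg). Blood is drawn from the abdominal vein under isoflurane 24 h post last dose, after a 16 h fast. Lipoprotein cholesterol is measured by Superose 6 HPLC with online enzymatic detection at 580 nm, standardized to control plasma. Mean ± SEM, n=6, Dunnett test.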

Syrian golden hamster [5] = test: Inhibition of CETP in Syrian hamster blood at 3 and 10 mg/kg, po dosed once daily for 2 weeks and measured 24 hrs post last dose; assay type: functional, organism-based; conditions: Mesocricetus auratus
Serum [6] = test: Drug uptake in triglyceride rich lipoprotein fraction of human serum from human donors with normal triglyceride levels (<150 mg/dL) by LC-MS/MS method; assay type: ADME, cell-free; outline: as §1
NCI-H295R = test: Toxicty in human NCI-H295R cells assessed as increase in aldosterone levels at 0.1 to 10000 nM after 24 hrs by scintillation proximity assay; assay type: toxicity, cell-based; conditions: 10 µM
[7] = Drug uptake in Syrian hamster adrenal tissue at 10 mg/kg, po dosed once daily for 14 days measured 24 hrs post last dose by LC-MS/MS method; assay type: ADME, organism-based, Mesocricetus auratus, Adrenal gland; conditions: in vivo
Outline: (§3)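 Chow-fed hamsters dosed orally once daily for 14 days. Blood and ~100 mg adipose, adrenal and liver samples are taken 24 h after the final dose. Tissues are flash-frozen and stored at −80 °C. Total drug concentrations are measured by LC-MS/MS. Mean ± SEM, seven animals per group.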

Syrian golden hamster [8] = test: Reduction in LDL cholesterol level in Syrian hamster plasma at 0.3 and 10 mg/kg, po dosed once daily for 2 weeks and measured 24 hrs post last dose by HPLC size exclusion chromatography method relative to control; assay type: functional, organism-based; conditions: Mesocricetus auratus; outline: as §2
Hamster [9] = test: Ex vivo inhibition of CETP activity in hamster hypertriglyceridemia model treated with 100 mg/kg, iv Triton WR-1339 dosed 5 hrs post compound dose measured every 15 mins for 120 mins by fluorescence method; assay type: functional, organism-based; conditions: Cricetinae
Outline: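 Chow-fed hamsters given a single gavage dose of compound or vehicle. Triton WR-1339 (100 mg/kg) or saline is given iv 5 h later, and plasma is taken 3 h after that. Plasma (final 80%) is mixed with fluorescent donor in 50 mM Tris-HCl pH 7.4, 150 mM NaCl, 2 mM EDTA. Ex/em 485/535 nm, read every 15 min for 120 min at 37 °C. Activity is the 30–90 min slope. Five animals per group.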

Serum [10] = test: Drug uptake in lipoprotein deficient serum fraction of human serum from human donors with normal triglyceride levels (<150 mg/dL) by LC-MS/MS method; assay type: ADME, cell-free; outline: as §1
[11] = 1-Octanol-phosphate buffered saline partition coefficient, log D of compound at […] by tandem mass spectrometry method; assay type: physicochemical
Serum [12] = test: Drug uptake in LDL fraction of human serum from human donors with normal triglyceride levels (<150 mg/dL) by LC-MS/MS method; assay type: ADME, cell-free; outline: as §1
Syrian golden hamster [13] = test: Reduction in LDL cholesterol level in Syrian hamster plasma at 0.3 and 10 mg/kg, po dosed once daily for 2 weeks and measured 24 hrs post last dose by HPLC size exclusion chromatography method; assay type: functional, organism-based; conditions: Mesocricetus auratus; outline: as §2
[14] = Drug uptake in Syrian hamster plasma at 10 mg/kg, po dosed once daily for 14 days measured 24 hrs post last dose by LC-MS/MS method; assay type: ADME, organism-based, Mesocricetus auratus; conditions: in vivo; outline: as §3
Hamster [15] = test: Increase in HDL cholesterol levels in hamster plasma by HPLC size exclusion chromatography method relative to control; assay type: functional; conditions: Cricetinae; outline: as §2
[16] = Drug uptake in Syrian hamster adipose tissue at 10 mg/kg, po dosed once daily for 14 days measured 24 hrs post last dose by LC-MS/MS method; assay type: ADME, organism-based, Mesocricetus auratus; conditions: in vivo; outline: as §3
Cytochrome P450 2D6 = Cytochrome P450 2D6 (Homo sapiens, UniProt P10635); test: Inhibition of CYP2D6 (unknown origin); assay type: ADME
Sequence of Cytochrome P450 2D6 (P10635 whole entry): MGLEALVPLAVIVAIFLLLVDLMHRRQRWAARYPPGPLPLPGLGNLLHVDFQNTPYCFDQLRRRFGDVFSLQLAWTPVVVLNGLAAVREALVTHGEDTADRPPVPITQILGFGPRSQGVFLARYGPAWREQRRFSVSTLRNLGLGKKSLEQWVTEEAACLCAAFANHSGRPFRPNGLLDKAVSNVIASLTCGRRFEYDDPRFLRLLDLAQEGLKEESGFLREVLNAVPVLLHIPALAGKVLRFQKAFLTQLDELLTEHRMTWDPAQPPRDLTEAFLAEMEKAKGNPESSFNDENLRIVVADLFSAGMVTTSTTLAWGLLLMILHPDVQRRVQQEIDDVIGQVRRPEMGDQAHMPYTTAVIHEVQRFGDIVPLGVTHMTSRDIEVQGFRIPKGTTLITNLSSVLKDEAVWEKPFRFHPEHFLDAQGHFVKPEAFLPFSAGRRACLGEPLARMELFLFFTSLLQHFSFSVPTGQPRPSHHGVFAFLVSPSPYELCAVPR

Serum [17] = test: Drug uptake in LDL fraction of human serum from human donors with triglyceride levels ( 300-500 and >750 mg/dL) by LC-MS/MS method; assay type: ADME, cell-free; outline: as §1
Cytochrome P450 3A4 [18] = molecular target: T2, Cytochrome P450 3A4 (Homo sapiens, UniProt P08684); test: Inhibition of CYP3A4 (unknown origin) in the presence of midozolam; assay type: ADME
T2 sequence (P08684 whole entry): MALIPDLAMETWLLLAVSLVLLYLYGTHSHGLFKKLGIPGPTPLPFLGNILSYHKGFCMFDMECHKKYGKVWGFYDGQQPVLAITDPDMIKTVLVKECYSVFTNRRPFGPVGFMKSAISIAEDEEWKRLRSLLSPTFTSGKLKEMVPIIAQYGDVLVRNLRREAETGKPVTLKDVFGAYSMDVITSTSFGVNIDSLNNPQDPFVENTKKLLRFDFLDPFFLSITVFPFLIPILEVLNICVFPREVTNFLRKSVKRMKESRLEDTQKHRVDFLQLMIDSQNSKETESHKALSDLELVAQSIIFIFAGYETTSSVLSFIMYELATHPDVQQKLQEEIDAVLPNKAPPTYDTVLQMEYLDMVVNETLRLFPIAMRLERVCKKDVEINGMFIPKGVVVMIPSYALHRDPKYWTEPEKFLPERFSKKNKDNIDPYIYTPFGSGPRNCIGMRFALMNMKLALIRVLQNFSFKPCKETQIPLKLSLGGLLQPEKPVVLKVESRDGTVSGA

[19] = Oral bioavailability in Sprague-Dawley rat at 3 mg/kg by LC-ESI-MS/MS analysis; assay type: ADME, organism-based; conditions: in vivo
Outline: (§4)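 Conscious 7-week-old male Sprague-Dawley rats on standard diet with free water. Dosing is 1 mg/kg iv bolus in N-methylpyrrolidin-2-one/PEG 200, or 3 mg/kg oral suspension in 0.5% aqueous methylcellulose. Blood is sampled at various time points after administration.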

[20] = Selectivity for inhibition of CYP2C9 (unknown origin) to IC50 for inhibition of CETP in human plasma
Cytochrome P450 2C9 = Cytochrome P450 2C9 (Homo sapiens, UniProt P11712); test: Inhibition of CYP2C9 (unknown origin); assay type: ADME
Sequence of Cytochrome P450 2C9 (P11712 whole entry): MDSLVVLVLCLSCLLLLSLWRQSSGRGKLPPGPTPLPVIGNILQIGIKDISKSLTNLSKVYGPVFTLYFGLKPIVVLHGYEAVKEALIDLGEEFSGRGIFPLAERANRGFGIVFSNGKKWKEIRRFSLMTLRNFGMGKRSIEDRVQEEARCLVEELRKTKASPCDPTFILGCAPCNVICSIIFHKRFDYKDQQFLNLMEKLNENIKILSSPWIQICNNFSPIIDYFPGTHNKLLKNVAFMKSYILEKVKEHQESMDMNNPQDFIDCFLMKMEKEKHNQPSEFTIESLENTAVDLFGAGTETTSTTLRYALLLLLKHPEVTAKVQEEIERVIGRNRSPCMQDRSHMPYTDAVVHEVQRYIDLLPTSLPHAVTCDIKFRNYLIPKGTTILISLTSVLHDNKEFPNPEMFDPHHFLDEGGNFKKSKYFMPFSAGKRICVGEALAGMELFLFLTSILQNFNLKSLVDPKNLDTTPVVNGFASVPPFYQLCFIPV

Serum [21] = test: Drug uptake in HDL fraction of human serum from human donors with triglyceride levels ( 300-500 and >750 mg/dL) by LC-MS/MS method; assay type: ADME, cell-free; outline: as §1
[22] = Selectivity for inhibition of CYP2D6 (unknown origin) to IC50 for inhibition of CETP in human plasma
Serum [23] = test: Drug uptake in lipoprotein deficient serum fraction of human serum from human donors with triglyceride levels ( 300-500 and >750 mg/dL) by LC-MS/MS method; assay type: ADME, cell-free; outline: as §1
[24] = Selectivity for inhibition of CYP3A4 (unknown origin) to IC50 for inhibition of CETP in human plasma
[25] = Half life in Sprague-Dawley rat at 1 mg/kg, iv or 3 mg/kg, po by LC-ESI-MS/MS analysis; assay type: ADME, organism-based; conditions: in vivo; outline: as §4
[26] = Volume of distribution in Sprague-Dawley rat at 1 mg/kg, iv or 3 mg/kg, po by LC-ESI-MS/MS analysis; assay type: ADME, organism-based; conditions: in vivo; outline: as §4
[27] = AUC (infinity) in Sprague-Dawley rat at 1 mg/kg, iv or 3 mg/kg, po by LC-ESI-MS/MS analysis; assay type: ADME, organism-based; conditions: in vivo; outline: as §4
Syrian golden hamster [28] = test: Inhibition of CETP in Syrian hamster blood at 0.3 to 10 mg/kg, po dosed once daily for 2 weeks and measured 24 hrs post last dose; assay type: functional, organism-based; conditions: Mesocricetus auratus
Cytochrome P450 3A4 [29] = molecular target: T2, Cytochrome P450 3A4; test: Inhibition of CYP3A4 (unknown origin) in the presence of testosterone; assay type: ADME
Rattus norvegicus [30] = test: Toxicity in cannulated Sprague-Dawley rat assessed as increase in mean arterial pressure at 5 mg/kg, iv by blood pressure transducer based method; assay type: organism-based; conditions: in vivo
Rattus norvegicus [31] = test: Toxicity in cannulated Sprague-Dawley rat assessed as increase in plasma aldosterone levels at 5 mg/kg, iv by radioimmunoassay; assay type: organism-based; conditions: in vivo
Plasma = test: Protein binding in human plasma using [14C]-labeled compound after 3 hrs by scintillation counting based ultracentrifugation method; assay type: ADME, cell-free
Outline: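 Human plasma spiked with [14C]-labelled compound at 50−10000 ng/mL, then ultracentrifuged 3 h at 37 °C at 306000g. Supernatant radioactivity is counted by scintillation. Bound fraction = (total − supernatant)/total.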

[32] = Clearance in Sprague-Dawley rat plasma at 1 mg/kg, iv or 3 mg/kg, po by LC-ESI-MS/MS analysis; assay type: ADME, organism-based; outline: as §4

## COc1cc(F)c(C(C)C)cc1-c1ccc(C(F)(F)F)cc1CN1C(=O)O[C@H](c2cc(C(F)(F)F)cc(C(F)(F)F)c2)[C@@H]1C [ANACETRAPIB]
[1]
  inhibition: inactive
Serum [2]
  Drug uptake: Active
Serum [3]
  Drug uptake: Active
Syrian golden hamster [4]
  Activity: Dose-dependent effect
Syrian golden hamster [5]
  inhibition: Active
Serum [6]
  Drug uptake: Active
NCI-H295R
  Activity: Non-Toxic
[7]
  Drug uptake: Active
Syrian golden hamster [8]
  Activity: Active
Hamster [9]
  inhibition: inactive
Serum [10]
  Drug uptake: Active
[11]
  logD: > 5.9
Serum [12]
  Drug uptake: Active
Syrian golden hamster [13]
  Activity: Dose-dependent effect
[14]
  Drug uptake: Not Active
Hamster [15]
  Activity: Dose-dependent effect
[16]
  Drug uptake: Active

## CC[C@@H]1C[C@H](N(Cc2cc(C(F)(F)F)cc(C(F)(F)F)c2)c2ncc(-c3cnn(C)c3)cn2)C[C@H](CC)N1C(=O)O[C@H]1CC[C@H](C(=O)O)CC1
[1]
  inhibition: Active
Serum [2]
  Drug uptake: Active
Cytochrome P450 2D6
  IC50: 31 µM
Serum [3]
  Drug uptake: Active
Serum [17]
  Drug uptake: Active
Syrian golden hamster [4]
  Activity: Dose-dependent effect
Serum [6]
  Drug uptake: Active
Cytochrome P450 3A4 [18]
  IC50: 10.6 µM
NCI-H295R
  Activity: Non-Toxic
[7]
  Drug uptake: Not Active
Syrian golden hamster [8]
  Activity: Active
Hamster [9]
  inhibition: Active
[19]
  bioavailability: 43%
[20]
  Selectivity ratio: >170
Cytochrome P450 2C9
  IC50: 19 µM
Serum [21]
  Drug uptake: Active
[22]
  Selectivity ratio: >170
Serum [23]
  Drug uptake: Active
[24]
  Selectivity ratio: >170
[25]
  half-life: 5.8 h
[26]
  Vd: 0.57 L/kg
Serum [10]
  Drug uptake: Active
[27]
  AUC(0-inf): 27.2 µM·h
Syrian golden hamster [28]
  inhibition: Active
Cytochrome P450 3A4 [29]
  IC50: > 50 µM
[11]
  logD: 5.2
Rattus norvegicus [30]
  Activity: Non-Toxic
Serum [12]
  Drug uptake: Active
Syrian golden hamster [13]
  Activity: Dose-dependent effect
[14]
  Drug uptake: Active
Hamster [15]
  Activity: Dose-dependent effect
[16]
  Drug uptake: Not Active
Rattus norvegicus [31]
  Activity: Non-Toxic
Plasma
  PPB: 99.4%
[32]
  clearance: 1.5 mL/min/kg
